Tests used:
A2780 = test: Antiproliferative activity against human A2780 cells; type: cell-based
Plasmodium falciparum [1] = test: Resistance factor, ratio of IC50 for chloroquine-resistant Plasmodium falciparum Dd2 to IC50 for chloroquine-sensitive Plasmodium falciparum HB3; type: functional
Plasmodium falciparum [2] = test: Antiplasmodial activity against chloroquine-resistant Plasmodium falciparum Dd2 after 72 hrs by SYBR green 1 dye based fluorometric method; type: functional, organism-based; conditions: Dd2, 72 h
Procedure, shortened: (§1)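 Sorbitol-synchronised ring-stage cultures (>95% rings), final 1% hematocrit and 0.5% parasitemia, added to prewarmed wells holding sample diluted in complete medium from DMSO stock. Incubated 72 h at 37 °C under 90% N, 5% O2, 5% CO2. SYBR Green I added, 1 h at 37 °C, fluorescence ex 490/em 530 nm. Triplicate IC50s averaged (±S.E.M.); chloroquine positive control.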

Plasmodium falciparum [3] = test: Antiplasmodial activity against chloroquine-sensitive Plasmodium falciparum HB3 after 72 hrs SYBR green 1 dye based by fluorometric method; type: functional, organism-based; conditions: HB3, 72 h; procedure, shortened: as §1

Compound	IC50 (A2780)	Ratio IC50 (Plasmodium falciparum [1])	IC50 (Plasmodium falciparum [2])	IC50 (Plasmodium falciparum [3])
C=C1C(=O)O[C@@H]2[C@@H](C)[C@@H]3C=CC(=O)[C@@]3(C)[C@@H](OC(=O)/C=C(\C)CC)[C@H]1[C@H]2OC(=O)CC(C)(O)CC (relative stereo)	1900 nM			
C=C1C(=O)O[C@@H]2[C@@H](C)[C@@H]3C=CC(=O)[C@@]3(C)[C@@H](OC(=O)/C(C)=C\C)[C@H]1[C@H]2OC(=O)CC(C)(C)O (relative stereo)	570 nM			
C=C1C(=O)O[C@@H]2[C@@H](C)[C@@H]3C=CC(=O)[C@@]3(C)[C@@H](OC(=O)/C(C)=C\C)[C@H]1[C@H]2OC(=O)CC(C)(O)CC (relative stereo)	380 nM			
C=C1C(=O)O[C@H]2C[C@@H](C)[C@@H]3[C@@H](OC(=O)C(C)C)C[C@@H](OC(C)=O)[C@@]3(C)[C@@H](OC(C)=O)[C@H]12 [ATHROLIDE A]	2100 nM	1	32700 nM	34300 nM
C=C1C(=O)O[C@H]2C[C@@H](C)[C@@H]3[C@@H](OC(=O)C(C)C)C[C@@H](OC(C)=O)[C@@]3(C)[C@H](O)[C@H]12 [ATHROLIDE B]	2500 nM			
CC(=O)O[C@H]1C(=O)[C@@]2(C)[C@H]([C@H](OC(=O)c3ccccc3)[C@]3(O)C[C@H](OC(=O)[C@H](O)[C@@H](NC(=O)c4ccccc4)c4ccccc4)C(C)=C1C3(C)C)[C@]1(OC(C)=O)CO[C@@H]1C[C@@H]2O [PACLITAXEL]	17 nM			

Reference: ChEMBL document CHEMBL1833904, “Antiplasmodial and antiproliferative pseudoguaianolides of Athroisma proteiforme from the Madagascar Dry Forest” (J Nat Prod, 2011)
